Source: ChEMBL document CHEMBL2046390, “Carnosine analogues containing NO-donor substructures: synthesis, physico-chemical characterization and preliminary pharmacological profile” (Eur J Med Chem, 2012)
Active and inactive are the calls of the source. The rule behind the calls is not given here.

How the values were obtained:
Rattus norvegicus [1] = experiment: Reduction of ischemia-reperfusion-induced TNFalpha level increase in Wistar rat serum at 1 g/kg, iv by ELISA; type: functional, organism-based
Summary of the method: (§1)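 Male Wistar rats, 210–230 g, anaesthetised with Zoletil and kept at 37 °C, underwent 30 min carotid occlusion then 24 h reperfusion; n = 5 per group. Compounds in 5% DMSO given i.v. at reperfusion onset and again after 6 h. Infarct volume from 2-mm coronal brain slices stained with 2% TTC, 37 °C, 30 min. Serum TNF-α by ELISA (pg/mL); means ± SEM.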

Thoracic aorta [2] = experiment: Vasodilator activity in Wistar rat endothelium-denuded thoracic aorta assessed as inhibition of L-phenylephrine-induced contraction; type: functional, tissue-based
Summary of the method: (§2)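 Rat aortic strips equilibrated 90 min, then contracted with 1 μM L-phenylephrine. Cumulative concentration-response curves were run at the plateau, with isometric recording. EC50 is the concentration giving 50% relaxation, mean of at least 5 determinations. ODQ 1 μM was added 5 min before contraction in a separate series.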

Rattus norvegicus [3] = experiment: Protection against hypoxia-induced brain damage in Wistar rat ischemia-reperfusion injury model assessed as reduction of cerebral infarct volume at 1 g/kg, iv administered at beginning of reperfusion and again after 6 hrs measured 24 hrs after reperfusion; type: functional, organism-based; summary of the method: as §1
Thoracic aorta [4] = experiment: Vasodilator activity in Wistar rat endothelium-denuded thoracic aorta assessed as inhibition of L-phenylephrine-induced contraction at 1 mM; type: functional; summary of the method: as §2
Serum = experiment: Metabolic stability of the compound in human serum at 0.5 mM after 3 hrs by RP-HPLC analysis; type: ADME, cell-free; details: 500 µM
Summary of the method: (§3)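 A 10 mM aqueous stock was added to human serum preheated to 37 °C, giving 0.5 mM final, then incubated at 37 ± 0.5 °C. Aliquots were deproteinized with acetonitrile/0.1% TFA, centrifuged, filtered and analysed by RP-HPLC on C18 with diode-array detection, using methanol/20 mM sodium acetate pH 4.5–5 mM SDS mobile phase.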

[5] = Binding affinity to Cu2+ assessed as formation of compound-cu2+ complex formation by pH-metric technique; type: physicochemical
Summary of the method: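 Compound and CuCl2, equimolar at 1 mM in water, acidified to pH 1.8 with 0.5 N HCl, then titrated with 0.5 N KOH to pH 12.2. Run under nitrogen at 25.0 ± 0.1 °C, ionic strength 0.15 M KCl, at least three titrations. Formation constants fitted from pH-metric data.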

[6] = Lipophilicity, log D of the compound at pH 7.4 by shake-flask method; type: physicochemical; details: buffer
Summary of the method: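 Shake-flask partition between n-octanol and phosphate buffer pH 7.4 (ionic strength 0.15 M KCl), phases presaturated 4 h. Compound about 0.1 mM in the aqueous phase; shaken about 20 min, centrifuged, aqueous concentration read by UV at 230 nm. At least 6 determinations per compound.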

[7] = Antioxidant activity against CuSO4-induced LDL oxidation assessed as delta-lag time at 100 uM by spectrophotometric analysis; type: functional
Summary of the method: (§4)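 Human LDL isolated by ultracentrifugation (density 1.019-1.063 g/mL), EDTA removed by desalting, diluted in 10 mM phosphate buffer pH 7.4 to 50 μg protein/mL; compound 100 μM final. Oxidation started with 2.5 μM CuSO4 at 37 °C; conjugated dienes followed at 234 nm. Lag phase versus control; propagation rate from ΔA234 over time using ε234 = 29500 M-1 cm-1.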

[8] = Antioxidant activity against CuSO4-induced LDL oxidation measured per mg of LDL product assessed as propagation rate of the oxidation at 100 uM by spectrophotometric analysis; type: functional; summary of the method: as §4
[9] = Antioxidant activity assessed as (E)-4-hydroxy-trans-2,3-nonenal scavenging activity in phosphate buffer at pH 7.4 at 1 mM after 24 hrs by reverse-phase HPLC analysis relative to control; type: functional
Summary of the method: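 HNE 50 μM incubated with compound 1 mM in 1 mM phosphate buffer pH 7.4 at 37 °C for up to 24 h. Remaining HNE measured directly by reverse-phase HPLC. Scavenging % = 100 − (HNE left with scavenger / HNE left in control × 100).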

Thoracic aorta [10] = experiment: Vasodilator activity in Wistar rat endothelium-denuded thoracic aorta assessed as inhibition of L-phenylephrine-induced contraction in presence of ODQ; type: functional, tissue-based; summary of the method: as §2
[11] = Half life in human serum at 0.5 mM by RP-HPLC analysis; type: ADME, cell-free; summary of the method: as §3
Rattus norvegicus [12] = experiment: Protection against hypoxia-induced brain damage in Wistar rat ischemia-reperfusion injury model assessed as reduction of cerebral infarct volume at 500 mg/kg, iv administered at beginning of reperfusion and again after 6 hrs measured 24 hrs after reperfusion; type: functional, organism-based; design: dose 500 mg/kg; summary of the method: as §1
Rattus norvegicus [13] = experiment: Reduction of ischemia-reperfusion-induced TNFalpha level increase in Wistar rat serum at 500 mg/kg, iv by ELISA; type: functional, organism-based; design: dose 500 mg/kg; summary of the method: as §1

SMILES | Stability (Serum) | Activity [5] | logD [6] | half-life at 500 µM [11] [min] | EC50 (Thoracic aorta [2]) [µM] | Activity (Rattus norvegicus [1]) | Activity (Thoracic aorta [2]) | Activity (Rattus norvegicus [3]) | inhibition at 1000 µM (Thoracic aorta [4]) [%] | TIME [7] [h] | Activity [8] [nmol/min] | Activity [9] [%] | Activity (Thoracic aorta [10]) | Activity (Rattus norvegicus [12]) | Activity (Rattus norvegicus [13])
NCCC(=O)N[C@@H](Cc1c[nH]cn1)C(=O)O | – | – | – | – | – | inactive | Dose-dependent effect | Active | – | – | – | – | – | – | –
NCCC(=O)N[C@@H](Cc1cnc[nH]1)C(=O)O [CARNOSINE] | – | – | – | 5 | – | – | – | – | – | – | – | – | – | – | –
NCCC(=O)N[C@@H](Cc1c[nH]cn1)C(=O)NCc1ccc(OCCCO[N+](=O)[O-])cc1 | Stable | – | -1.01 | – | 3 | – | Dose-dependent effect | – | – | 1.17 | 6.3 | 74.3 | inactive | – | –
NCCC(=O)N[C@@H](Cc1c[nH]cn1)C(=O)NC[C@H](CO[N+](=O)[O-])O[N+](=O)[O-] | Stable | Active | -2.19 | – | 70 | – | Dose-dependent effect | – | – | 1.47 | 5.8 | 77.6 | inactive | Active | Active

The next lines start with results.

Stability (Serum) | Activity [5] | logD [6] | half-life at 500 µM [11] [min] | EC50 (Thoracic aorta [2]) [µM] | SMILES | Activity (Rattus norvegicus [1]) | Activity (Thoracic aorta [2]) | Activity (Rattus norvegicus [3]) | inhibition at 1000 µM (Thoracic aorta [4]) [%] | TIME [7] [h] | Activity [8] [nmol/min] | Activity [9] [%] | Activity (Thoracic aorta [10]) | Activity (Rattus norvegicus [12]) | Activity (Rattus norvegicus [13])
Stable | Active | -2.43 | – | – | NCCC(=O)N[C@@H](Cc1c[nH]cn1)C(=O)NCCCO[N+](=O)[O-] | – | Dose-dependent effect | – | 46 | 1.5 | 3.9 | 75.4 | inactive | – | –
Stable | – | -1.15 | – | – | CCCOc1ccc(CNC(=O)[C@H](Cc2c[nH]cn2)NC(=O)CCN)cc1 | – | – | – | – | 1.07 | 9.5 | 73.3 | – | – | –
Stable | – | – | – | – | CCCNC(=O)[C@H](Cc1c[nH]cn1)NC(=O)CCN | – | – | – | – | – | – | – | – | Active | inactive
Stable | Active | -2.33 | – | 169 | NCCC(=O)N[C@@H](Cc1c[nH]cn1)C(=O)NC[C@@H](CO[N+](=O)[O-])O[N+](=O)[O-] | – | Dose-dependent effect | – | – | 1.25 | 5.8 | 67.2 | inactive | – | –
